Screening results from PubChem.
E-selectin induc = induces E-selectin expression in human endothelial cells | activation, % at 7.58 µM | AID 686992 | HUVEC E-selectin immunofluorescence imaging; normalized: neutral wells 0, TNF-alpha wells 100 | P16581 | 0.37% of 260,000 active;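 active = mean E-selectin-positive cell signal at least 10% of the positive control, reached in at least 60% of replicates, without over 20% cell loss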
Target sequence (P16581 whole entry, looked up): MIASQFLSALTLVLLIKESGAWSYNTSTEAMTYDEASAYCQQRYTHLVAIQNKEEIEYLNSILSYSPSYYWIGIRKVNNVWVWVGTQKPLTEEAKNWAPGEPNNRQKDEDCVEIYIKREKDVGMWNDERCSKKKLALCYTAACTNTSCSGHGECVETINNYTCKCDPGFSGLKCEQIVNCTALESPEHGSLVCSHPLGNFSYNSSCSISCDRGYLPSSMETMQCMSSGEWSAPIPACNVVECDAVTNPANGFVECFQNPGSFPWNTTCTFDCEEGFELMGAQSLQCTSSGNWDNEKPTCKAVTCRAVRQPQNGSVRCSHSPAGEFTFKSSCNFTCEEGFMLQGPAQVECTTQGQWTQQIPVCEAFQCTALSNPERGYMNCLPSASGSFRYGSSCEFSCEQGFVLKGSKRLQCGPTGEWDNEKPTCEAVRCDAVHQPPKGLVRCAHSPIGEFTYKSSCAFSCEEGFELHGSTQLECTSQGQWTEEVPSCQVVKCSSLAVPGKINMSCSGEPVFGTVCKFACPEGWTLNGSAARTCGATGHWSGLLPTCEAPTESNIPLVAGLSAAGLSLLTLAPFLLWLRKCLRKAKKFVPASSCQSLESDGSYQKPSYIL
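Test system – human umbilical vein endothelial cells (HUVEC), E-selectin induction · Input – 3,000 HUVEC seeded per well · Buffer or medium – EGM-2, gelatin · Compound dosing – single-point compound dose · Detection – immunofluorescence imaging · Measure – percent E-selectin-positive cells · Controls – TNF-alpha high, DMSO low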
CFTR F508del cor = correctors of CFTR F508del function in bronchial epithelial cells; activity (quench increase), % at 7.58 µM; 0.36% of 350,000 active; CFBE cells, YFP halide quenching; stimulated with forskolin plus potentiator P3; % fluorescence drop versus neutral controls; AID 720511;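 active = mean added fluorescence quench of at least 8% versus neutral control, with both replicates also reaching 8%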;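 note: cells transiently co-express mutant CFTR-F508del with the halide-sensitive YFP; corrector assay measuring rescue of mutant channel to the surface after 24 h compound exposure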
XiGFP reactiv = X-chromosome reactivation activator; XiGFP mouse fibroblasts, % GFP-positive cells imaging, 3 d; cells co-treated with 5-aza-dC sensitizer; scaled so ellipticine positive control = 100%; activation, % at 7.58 µM; 0.055% of 360,000 active; AID 743238;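 active = mean normalized replicate activation at least 10% and every replicate at or above 10%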;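 note: 0% = median of on-plate neutral control wells and 100% = ellipticine 6 µM median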
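System: 68-5-11 XiGFP fibroblast line | Buffer or medium: DMEM containing 5-aza-dC | Compound: Single point | Times: Compounds 3 days, fix/stain 15 min at room temperature | Benchmarks: Positive control ellipticine, 6 µM final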
Numbers without * were called inactive. Compounds with a hit are over-represented: about 0.61% of the library has one in this group of screens.

`O=C(O)c1ccccc1C(=O)OC1CCCC2CCCC21` (centres undefined) gave E-selectin induc 0.2, CFTR F508del cor -1.3 and XiGFP reactiv 0.2.
For COc1ccc(NC(=O)N(C)C[C@H]2OCCCC[C@H](C)Oc3ccc(NC(=O)Nc4ccccc4)cc3C(=O)N([C@@H](C)CO)C[C@H]2C)cc1 the results were E-selectin induc 0.0, CFTR F508del cor 1.4 and XiGFP reactiv 0.0.
`C[C@H](CO)N1C[C@H](C)[C@@H](CN(C)S(=O)(=O)c2cn(C)cn2)Oc2ccc(N(C)C)cc2C1=O` gave E-selectin induc 33.3*, CFTR F508del cor -1.0 and XiGFP reactiv 0.3.
`CC1(C)CCN2CCC(C)(C)c3c(O)ccc1c32` gave CFTR F508del cor 37.9* and XiGFP reactiv 80.1*.
For C[C@H](CO)N1C[C@H](C)[C@@H](CN(C)S(=O)(=O)c2ccc(Cl)cc2)OCCCC[C@H](C)Oc2ccc(NC(=O)C3CCCCC3)cc2C1=O the results were E-selectin induc 0.0, CFTR F508del cor -0.4 and XiGFP reactiv 0.4.
CCOc1ccc(N(CC)C(=O)COc2cc(=O)n(C)c3ccccc23)cc1 was read as E-selectin induc 0.3, CFTR F508del cor 8.8* and XiGFP reactiv 0.0.
For Cn1cc(-c2ccccc2C(N)=O)c(=O)c2cc(Cl)ccc21 the results were E-selectin induc 5.0, CFTR F508del cor 0.4 and XiGFP reactiv 0.3.
Screening O=C(CN(C1CCCCC1)S(=O)(=O)c1ccc(F)cc1)NCC1CCCO1 (centres undefined) returned E-selectin induc -0.7, CFTR F508del cor 20.6* and XiGFP reactiv 0.8.
`Cc1ccc(S(=O)(=O)N2CCN(C(=O)c3ccccc3OCc3c(C)noc3C)CC2)cc1` gave E-selectin induc -0.3, CFTR F508del cor -7.6 and XiGFP reactiv 0.0.
CCOC(=O)Cn1c(=NC(=O)C2COc3ccccc3O2)sc2cc(S(N)(=O)=O)ccc21 (centres undefined) was read as E-selectin induc 2.2, CFTR F508del cor 4.6 and XiGFP reactiv -0.1.
For COc1cccc(-c2cc3nc(-c4ccccc4)cc(=O)n3[nH]2)c1 the results were E-selectin induc -0.1, CFTR F508del cor 11.6* and XiGFP reactiv 0.1.
Screening COc1cccc2c1C(=O)c1c(O)c3c(c(O)c1C2=O)C[C@@](O)(C(=O)CO)C[C@@H]3O[C@H]1C[C@H](N)[C@H](O)[C@H](C)O1 returned E-selectin induc 57.7*, CFTR F508del cor 31.1* and XiGFP reactiv 2.7.
For O=C(Nc1cc(S(=O)(=O)N2CCOCC2)ccc1Cl)C1CCC1 the results were E-selectin induc -0.2, CFTR F508del cor -3.2 and XiGFP reactiv -0.1.
CS(=O)(=O)N1Cc2cc(C(=O)NCC3CC3)nc(-c3cccc(-c4cncnc4)c3)c2[C@@H]1CCO was read as E-selectin induc 0.0, CFTR F508del cor -0.6 and XiGFP reactiv 0.0.
`CC(=O)OCC(=O)C1(O)CCC2C3CCC4=CC(=O)C=CC4(C)C3C(O)CC21C` (centres undefined) gave CFTR F508del cor 3.3 and XiGFP reactiv 0.0.
`OC(Cc1ccccc1)c1ncc(-c2ccc(Cl)cc2)[nH]1` (centres undefined) gave E-selectin induc 0.3, CFTR F508del cor 2.0 and XiGFP reactiv 0.0.
For CN(C)CCCN(C(=O)c1ccco1)c1nc(-c2ccc(Cl)cc2)cs1 the results were E-selectin induc 0.0, CFTR F508del cor 8.1* and XiGFP reactiv 0.2.
`CCN1/C(=C\C(=S)Nc2ccccc2)Sc2ccccc21` gave E-selectin induc 0.4, CFTR F508del cor 2.9 and XiGFP reactiv 0.1.
CC1=CC(=O)c2ccccc2C1=O was read as E-selectin induc -2.1, CFTR F508del cor -3.7 and XiGFP reactiv 0.0.
`CCCNC(=O)N[C@H]1CC[C@@H](CC(=O)NCCc2ccccc2)O[C@H]1CO` gave E-selectin induc -0.2, CFTR F508del cor 2.0 and XiGFP reactiv 0.2.
Cc1ccc(CNc2ncnc3cc(Cl)ccc23)cc1 was read as E-selectin induc 0.2, CFTR F508del cor -1.8 and XiGFP reactiv 0.1.
C[C@@H]1CN([C@H](C)CO)C(=O)c2cc(NC(=O)Nc3ccc(C(F)(F)F)cc3)ccc2O[C@@H]1CN(C)S(=O)(=O)c1ccccc1 was read as E-selectin induc 7.9, CFTR F508del cor -2.3 and XiGFP reactiv 0.0.
Screening C[C@@H]1CN([C@@H](C)CO)S(=O)(=O)c2ccc(C#Cc3ccccc3F)cc2O[C@@H]1CN(C)C(=O)c1ccc2c(c1)OCO2 returned E-selectin induc -0.1, CFTR F508del cor 4.8 and XiGFP reactiv -0.5.
For COc1cc(C(O)CO)ccc1OS(=O)(=O)O (centres undefined) the results were E-selectin induc 0.6, CFTR F508del cor 10.0* and XiGFP reactiv -0.1.
For N#C/C(=C(/O)c1ccc([N+](=O)[O-])o1)c1nc2ccccc2[nH]1 the results were CFTR F508del cor 3.9 and XiGFP reactiv -0.3.
`Cc1ccc2nc(NC(=O)CSc3ncnc4c3oc3ccccc34)sc2c1` gave E-selectin induc 82.3*, CFTR F508del cor -3.5 and XiGFP reactiv 0.1.
Screening O=C(CN1CCOCC1)NCC[C@@H]1CC[C@@H](NC(=O)Nc2ccc(C(F)(F)F)cc2)[C@H](CO)O1 returned E-selectin induc -0.2, CFTR F508del cor -1.6 and XiGFP reactiv -0.6.
`CCC(CO)[n+]1c(C)cc(/C=C2\Sc3ccccc3N2Cc2ccccc2)cc1C` (centres undefined) gave CFTR F508del cor -1.8 and XiGFP reactiv 102.7*.
COc1cc2c3nnc(-c4ccc(F)cc4)c-3cn(Cc3ccc(C)cc3)c2cc1OC was read as E-selectin induc 0.5, CFTR F508del cor -15.6 and XiGFP reactiv 98.0*.
For O=C(CCl)Nc1ccc(S(=O)(=O)NC2=NCCCCC2)cc1 the results were E-selectin induc -1.7, CFTR F508del cor 3.3 and XiGFP reactiv 0.0.
C[C@H](CO)N1C[C@H](C)[C@H](CN(C)S(=O)(=O)c2ccc(F)cc2)Oc2ncc(C#Cc3ccccc3)cc2C1=O was read as E-selectin induc 0.1, CFTR F508del cor -4.8 and XiGFP reactiv -1.2.
`Cc1ccc(-c2cnc3c(c2)C(=O)N([C@H](C)CO)C[C@H](C)[C@H](CN(C)C)O3)cc1` gave E-selectin induc -2.8, CFTR F508del cor -1.1 and XiGFP reactiv -0.4.
For CCN1C(=O)c2cccc3c(S(=O)(=O)N(C(C)=O)c4ccc(OC(C)=O)cc4)ccc1c23 the results were E-selectin induc -1.4, CFTR F508del cor 15.6* and XiGFP reactiv 0.1.
Screening CCOc1ccc(NCC(=O)N/N=C/C=C/c2ccccc2)cc1 returned E-selectin induc -0.2, CFTR F508del cor -4.3 and XiGFP reactiv 0.2.
`C/C=C/c1ccc([C@H]2[C@H]3CN(S(=O)(=O)c4cccc(C)c4)CCCCN3[C@H]2CO)cc1` gave E-selectin induc -0.1, CFTR F508del cor 0.4 and XiGFP reactiv 0.2.
`CC(=NCCc1c(C)[nH]c2ccc(C)cc12)C1=C(O)CC(c2ccccc2)CC1=O` (centres undefined) gave XiGFP reactiv 0.7.
`CCCNC(=O)N1[C@@H]2CN(C(=O)C3CCC3)c3ccccc3[C@@H]2[C@@H]1CO` gave E-selectin induc -0.3, CFTR F508del cor 0.6 and XiGFP reactiv 0.0.
